Here are results for 13 compounds from ChEMBL document CHEMBL1240413, “Synthesis and evaluation of vinyl sulfones as caspase-3 inhibitors. A structure-activity study” (Eur J Med Chem, 2010).

The first experiment deals with T1, Caspase-3 (Homo sapiens, UniProt P42574).
T1 sequence (P42574 whole entry): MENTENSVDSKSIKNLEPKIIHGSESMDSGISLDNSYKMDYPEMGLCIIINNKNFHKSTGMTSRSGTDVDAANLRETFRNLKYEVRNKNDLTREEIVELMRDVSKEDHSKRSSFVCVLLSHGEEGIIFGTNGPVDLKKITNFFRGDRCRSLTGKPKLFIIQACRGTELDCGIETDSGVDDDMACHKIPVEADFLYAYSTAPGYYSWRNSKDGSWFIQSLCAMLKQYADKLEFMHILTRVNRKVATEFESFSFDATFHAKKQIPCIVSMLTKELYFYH
The experiment can be described thus: Inhibition of human recombinant caspase 3 assessed as fluorescent 7-amido-4-methylcoumarin release.
For `CS(=O)(=O)/C=C/[C@H](CC(=O)O)NC(=O)OCc1ccccc1`, the IC50 was 435 µM.

On to `C[C@H](NC(=O)OCc1ccccc1)C(=O)N[C@H](/C=C/S(C)(=O)=O)CC(=O)O`, for which the IC50 turned out to be 656 µM.

For the compound `O=C(O)C[C@@H](/C=C/S(=O)(=O)c1ccccc1)NC(=O)OCc1ccccc1`, the IC50 came to 453 µM.

Turning to `CC(C)[C@H](NC(=O)OCc1ccccc1)C(=O)N[C@H](/C=C/S(=O)(=O)c1ccccc1)CC(=O)O`, the IC50 came out at 388 µM.

As to `C[C@H](NC(=O)OCc1ccccc1)C(=O)N[C@H](/C=C/S(=O)(=O)c1ccccc1)CC(=O)O`, the IC50 is 343 µM.

Take `CC(C)[C@H](NC(=O)OCc1ccccc1)C(=O)N[C@H](/C=C/S(C)(=O)=O)CC(=O)O`: the IC50 came out at 133 µM.

A further experiment has as its target T2, Caspase-7 (Homo sapiens, UniProt P55210).
T2 sequence (P55210 whole entry): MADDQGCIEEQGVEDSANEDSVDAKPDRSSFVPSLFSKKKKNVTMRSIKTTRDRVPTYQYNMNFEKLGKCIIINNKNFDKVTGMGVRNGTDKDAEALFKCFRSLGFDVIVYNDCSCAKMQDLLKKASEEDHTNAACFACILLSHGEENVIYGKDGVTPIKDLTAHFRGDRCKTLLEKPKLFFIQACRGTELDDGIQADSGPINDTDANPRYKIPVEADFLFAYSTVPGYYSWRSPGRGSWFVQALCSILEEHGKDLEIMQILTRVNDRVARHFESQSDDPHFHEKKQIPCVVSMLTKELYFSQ
The experiment in a line: Inhibition of human recombinant caspase 7 assessed as fluorescent 7-amido-4-methylcoumarin release. The method in brief: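 Recombinant human caspase-7, 1 U per well final, was mixed with inhibitor at various concentrations in 20 mM HEPES, 2 mM EDTA, 0.1% CHAPS, 5 mM DTT, pH 7.4. The reaction was started by adding Ac-DEVD-AMC substrate, with a stock of 2 mM in DMSO. AMC release was followed continuously at 37 °C (ex 360, em 460 nm), and IC50 was determined.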
Turning to `CC[C@H](C)[C@H](NC(=O)OCc1ccccc1)C(=O)N[C@H](/C=C/S(=O)(=O)c1ccccc1)CC(=O)O`, the IC50 was over 200 µM.

On to `CS(=O)(=O)/C=C/[C@H](CC(=O)O)NC(=O)OCC1c2ccccc2-c2ccccc21`, for which the IC50 was over 200 µM.

As for `O=C(O)C[C@@H](/C=C/S(=O)(=O)c1ccccc1)NC(=O)OCC1c2ccccc2-c2ccccc21`, the IC50 is over 200 µM.

As for `CC(=O)N[C@@H](CC(=O)O)C(=O)N[C@@H](CCC(=O)O)C(=O)N[C@H](C(=O)N[C@H](C=O)CC(=O)O)C(C)C`, the IC50 was found to be 0.0591 µM.

In the case of `CC(C)[C@H](NC(=O)OCc1ccccc1)C(=O)N[C@H](/C=C/S(C)(=O)=O)CC(=O)O`, the IC50 is over 200 µM.

Take `CC(C)[C@H](NC(=O)OCC1c2ccccc2-c2ccccc21)C(=O)N[C@H](/C=C/S(C)(=O)=O)CC(=O)O`: the 50% inhibitory concentration (IC50) was over 200 µM.

As to `CC[C@H](C)[C@H](NC(=O)OCc1ccccc1)C(=O)N[C@H](/C=C/S(C)(=O)=O)CC(=O)O`, the IC50 is over 200 µM.

In the case of `CC(C)[C@H](NC(=O)OCC1c2ccccc2-c2ccccc21)C(=O)N[C@H](/C=C/S(=O)(=O)c1ccccc1)CC(=O)O`, the IC50 was over 200 µM.
